Measurements: ChEMBL document CHEMBL1212863, “Synthesis, and biological evaluation of 2-(4-aminophenyl)benzothiazole derivatives as photosensitizing agents” (2010)
One block for each compound: values may come before it. Activity calls are given as the source filed them. The calls are words filed in the database; no cut-off is given here.

Tests used:
[1] = Cell cycle arrest in human BCC cells assessed as accumulation at sub G1 phase at 4 uM incubated for 4 hrs followed by 1 J/cm'2 UV irradiation measured after 24 hrs […]; assay type: functional
How it was run: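 BCC cells (ATCC; RPMI1640, 10% FCS) exposed 4 h to agent, rinsed, irradiated in PBS with UVA (365 nm peak, 0.75 mW/cm²) at 1 J/cm². After 24 h, cells were fixed in 50% cold ethanol at −20 °C, treated with 100 µg/mL RNase A for 20 min at 37 °C, and stained with 50 µg/mL PI. 10,000 events were read by flow cytometry; the sub-G1 fraction was counted as apoptotic.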

BCC [2] = test: Induction of ERK phosphorylation in human BCC cells at 4 uM incubated for 4 hrs followed by 1 J/cm'2 UV irradiation
[3] = molecular target: c-Jun N-terminal kinase, JNK (Homo sapiens) (UniProt P45983+P53779+P45984); test: Inhibition of JNK phosphorylation in human BCC cells at 4 uM incubated for 4 hrs followed by 1 J/cm'2 UV irradiation; assay type: cell-based
How it was run: (§1)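 BCC cells were exposed to drug with UVA irradiation. Blots were blocked in 5% milk/PBS-T and probed for total and phospho-ERK, p38 and JNK. HRP secondaries and chemiluminescence were used; bands were quantified by densitometric scanning.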

[4] = Phototoxicity against human BCC cells assessed as cell viability at 4 uM incubated for 4 hrs followed by 1 J/cm'2 UV irradiation measured after 24 hrs by MTT assay; assay type: functional; conditions: light or radiation study, read-out: Activity
How it was run: (§2)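 MTT assay: BCC cells were seeded at 2500/well and attached overnight. Cells were incubated 4 h with drug in triplicate, rinsed, irradiated in PBS with 365 nm UVA (0.25, 0.5 or 1 J/cm²), then returned to medium. After 24 h, MTT was added for 2 h at 37 °C, formazan was dissolved in DMSO, and absorbance was read at 540 nm relative to untreated controls.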

[5] = Induction of apoptosis in human BCC cells assessed as decrease in intracellular ATP level at 2 uM incubated for 4 hrs followed by 1 J/cm'2 UV irradiation […]; assay type: functional; design: scale not given: the % may be the effect or the level left
BCC [6] = test: Induction of apoptosis in human BCC cells assessed as increase in intracellular H2O2 level at 4 uM incubated for 4 hrs followed by 1 J/cm'2 UV irradiation […]; assay type: functional, cell-based
How it was run: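 ROS was measured in BCC cells given 0–4 µM drug, with or without catalase (800 U/mL) pretreatment, and then irradiated with UVA. Immediately after irradiation, DCFH-DA (10 µM) was added for 30 min at 37 °C. DCF fluorescence was read by flow cytometry on FL-1.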

[7] = Phototoxicity against human BCC cells assessed as cell viability at 4 uM incubated for 4 hrs followed by 0.25 J/cm'2 UV irradiation measured after 24 hrs by MTT assay; assay type: functional; conditions: light or radiation study, read-out: Activity; how it was run: as §2
[8] = Phototoxicity against human BCC cells assessed as cell viability at 4 uM incubated for 4 hrs followed by 0.5 J/cm'2 UV irradiation measured after 24 hrs by MTT assay; assay type: functional; conditions: light or radiation study, read-out: Activity; how it was run: as §2
BCC [9] = test: Inhibition of MAPK phosphorylation in human BCC cells at 4 uM incubated for 4 hrs followed by 1 J/cm'2 UV irradiation; assay type: cell-based; how it was run: as §1
[10] = Induction of apoptosis in human BCC cells assessed as caspase3 activation at 4 uM incubated for 4 hrs followed by 1 J/cm'2 UV irradiation measured after 24 hrs […]
BCC [11] = test: Induction of apoptosis in human BCC cells assessed as decrease in mitochondrial potential at 2 uM incubated for 4 hrs followed by 1 J/cm'2 UV irradiation measured after 24 hrs; assay type: functional, cell-based
How it was run: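 BCC dishes grown 24 h were pretreated 4 h at 0, 2 or 4 µM and given 1 J/cm² UVA, then trypsinized. Cells were stained 30 min at room temperature with DiOC₆ (100 nM/mL), washed, and read immediately by flow cytometry (FL-1, 530/30 nm). The percentage of cells with reduced Δψmt was scored from 10,000 cells. Three independent experiments were run.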

[12] = Induction of apoptosis in human BCC cells assessed as decrease in intracellular ATP level at 4 uM incubated for 4 hrs followed by 1 J/cm'2 UV irradiation […]; assay type: functional; design: scale not given: the % may be the effect or the level left
[13] = Induction of apoptosis in human BCC cells assessed as caspase3 activation at 4 uM incubated for 4 hrs followed by 1 J/cm'2 UV irradiation measured after 24 hrs […]; assay type: functional; conditions: in the assay text read “2 uM” for “4 uM”
How it was run: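 Caspase-3 was measured in BCC cells 24 h after 4 h drug exposure and 1 J/cm² UVA (365 nm) given in PBS. Pellets were lysed in cold buffer (25 µL per 10⁶ cells), spun at 12,000 rpm for 10 min at 4 °C, and the supernatant assayed colorimetrically by pNA release at 405 nm. Results are mean SD.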

SMILES: COc1ccc2nc(-c3ccc(N)cc3)sc2c1
Activity [1]: 6.5%

SMILES: CCc1ccc2nc(-c3ccc(N)cc3)sc2c1
Activity [1]: 29.2%

SMILES: COc1cccc2nc(-c3ccc(N)cc3)sc12
Activity [1]: 24.4%

SMILES: Nc1ccc(-c2nc3ccccc3s2)cc1
Activity [1]: 6.5%

Activity [3]: inactive
SMILES: Nc1ccc(-c2nc3ccc(C(F)(F)F)cc3s2)cc1
Activity (BCC [2]): Active
viability at 4 µM [4]: 45%
Activity [1]: 35.4%
Activity [5]: 30%
Activity (BCC [6]): Active
viability at 4 µM [7]: 71%
viability at 4 µM [8]: 65%
Activity (BCC [9]): inactive
Activity [10]: 27.5%
Activity (BCC [11]): Active
Activity [12]: 45%
Activity [13]: 19.5%

SMILES: Cc1cc(-c2nc3ccc(C(F)(F)F)cc3s2)ccc1N
Activity [1]: 6.4%

SMILES: Cc1ccc2nc(-c3ccc(N)cc3)sc2c1
Activity [1]: 13.4%

SMILES: COc1ccc2nc(-c3ccc(N)c(C)c3)sc2c1
Activity [1]: 14.8%

SMILES: CCc1ccc2nc(-c3ccc(N)c(C)c3)sc2c1
Activity [1]: 13.8%

SMILES: Cc1cc(-c2nc3ccccc3s2)ccc1N
Activity [1]: 13.6%
